Experimental findings from ChEMBL document CHEMBL3526063, “Metabolism and pharmacokinetics of JM6 in mice: JM6 is not a prodrug for Ro-61-8048” (Drug Metab Dispos, 2012) are described below.

Data set [1] in a line: AUClast in C57BL/6N mouse treated with JM6 (containing <0.4% Ro-61-8048) at 10 mg/kg, po and Ro-61-8048 at 0.05 mg/kg, po drugs administered via gavage by LC-MS/MS analysis. The class given is ADME, organism-based. Set-up: dose 10 mg/kg, time 0 - last, route oral. Particulars: plasma. Summed up:
(§1)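 Male C57BL/6N mice were dosed by oral gavage at 10 mL/kg with a fine suspension in 10% hydroxypropyl-β-cyclodextrin in 50 mM phosphate buffer, pH 7. Plasma was taken at non-serial time points (n=3 per time point), extracted with 0.1% formic acid in acetonitrile containing diclofenac as internal standard, and quantified by UPLC-MS/MS. Composite non-compartmental parameters came from mean concentrations; AUClast by linear trapezoid, kel from at least three terminal points.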

Data set [2] is described as follows: Metabolic stability in mouse plasma assessed as half life at 5 uM after 10 to 1440 mins by LC-MS/MS analysis. The class given is ADME, cell-free.
A short description of data set [3]: Metabolic stability in human liver microsomes assessed as half life at 5 uM after 5 to 40 mins by LC-MS/MS analysis. The class given is ADME. A general note: Liver microsomes are vesicles of endoplasmic reticulum, rich in cytochrome P450 enzymes.
Data set [4] can be described thus: Tmax in C57BL/6N mouse treated with JM6 (containing <0.4% Ro-61-8048) at 9 mg/kg, po and Ro-61-8048 at 1 mg/kg, po drugs administered via gavage by LC-MS/MS analysis. In kind it is ADME, organism-based. Conditions: in vivo. Summed up:
(§2)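 Male C57BL/6N mice dosed by oral gavage (10 mL/kg) as fine suspensions in 10% hydroxypropyl-β-cyclodextrin in 50 mM phosphate buffer pH 7; dose formulations verified by LC-MS/MS. Plasma analysed by LC-MS/MS; composite non-compartmental parameters from mean concentrations (n=3 per time point), C0 set to zero. %F = dose-normalised po AUCinf over dose-normalised iv AUCinf, only within linear range.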

Data set [5] is described as follows: Half life in C57BL/6N mouse treated with JM6 (containing <0.4% Ro-61-8048) at 10 mg/kg, po and Ro-61-8048 at 0.05 mg/kg, po drugs administered via gavage by LC-MS/MS analysis. In kind it is ADME, organism-based. Conditions: in vivo. The method, boiled down: as §1
Data set [6] is described as follows: Oral bioavailability in C57BL/6N mouse treated with JM6 (containing <0.4% Ro-61-8048) at 10 mg/kg and Ro-61-8048 at 0.05 mg/kg drugs administered via gavage by LC-MS/MS analysis. Conditions: in vivo. In kind it is ADME, organism-based. The method, boiled down:
as §2

Data set [7] addresses Kynurenine 3-monooxygenase (Rattus norvegicus, UniProt O88867). Kind of data set: Inhibition of Wistar rat KMO assessed as 3-hydroxykynurenine formation preincubated for 5 mins using 100 uM kynurenine as substrate by LC-MS/MS analysis. The method, boiled down:
(§3)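 Liver mitochondrial KMO preparation (mouse C57 BL/6J, rat Wistar, human) at 0.3 mg protein/mL in 100 mM potassium phosphate pH 7.4 with 200 µM NADPH, 0.4 U/mL G6PDH, 3 mM glucose 6-phosphate. Compound pre-incubated 5 min at 25°C, then 100 µM kynurenine added; 40 min (rodent) or 60 min (human). Stopped with TCA; 3-hydroxykynurenine by LC-MS/MS. IC50 from 8-point 3-fold dilutions (top 3 or 30 µM), triplicates, n≥2 runs.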

A short description of data set [8]: Apparent permeability from apical to basolateral side in MDCK2 cells at 10 uM after 1 hr by LC-MS/MS analysis. The class given is ADME, cell-based, Canis lupus familiaris, MDCK-II. Conditions: dog. The method, boiled down:
(§4)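 MDCKII wild-type or MDR1 monolayers were grown 3 days on Transwells after seeding at 2×10^5 cells/well. Compound at 10 µM in HBSS with 25 mM HEPES, pH 7.4, was added apically or basolaterally in duplicate, with Lucifer Yellow as an integrity marker (wells above 100 nm/s rejected).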

In data set [9] the test system is Mus musculus. Kind of data set: Dose normalised AUC in C57BL/6N mouse treated with JM6 (containing <0.4% Ro-61-8048) at 10 mg/kg, po and Ro-61-8048 at 0.05 mg/kg, po drugs administered via gavage by LC-MS/MS analysis. In kind it is ADME, organism-based. Particulars: in vivo. The method, boiled down:
as §1

In data set [10] the target is Kynurenine 3-monooxygenase (Mus musculus, UniProt Q91WN4). Put plainly: Inhibition of C57BL/6J mouse KMO assessed as 3-hydroxykynurenine formation preincubated for 5 mins using 100 uM kynurenine as substrate by LC-MS/MS analysis. The method, boiled down: as §3
Kynurenine 3-monooxygenase (Mus musculus, UniProt Q91WN4), sequence (Q91WN4 whole entry): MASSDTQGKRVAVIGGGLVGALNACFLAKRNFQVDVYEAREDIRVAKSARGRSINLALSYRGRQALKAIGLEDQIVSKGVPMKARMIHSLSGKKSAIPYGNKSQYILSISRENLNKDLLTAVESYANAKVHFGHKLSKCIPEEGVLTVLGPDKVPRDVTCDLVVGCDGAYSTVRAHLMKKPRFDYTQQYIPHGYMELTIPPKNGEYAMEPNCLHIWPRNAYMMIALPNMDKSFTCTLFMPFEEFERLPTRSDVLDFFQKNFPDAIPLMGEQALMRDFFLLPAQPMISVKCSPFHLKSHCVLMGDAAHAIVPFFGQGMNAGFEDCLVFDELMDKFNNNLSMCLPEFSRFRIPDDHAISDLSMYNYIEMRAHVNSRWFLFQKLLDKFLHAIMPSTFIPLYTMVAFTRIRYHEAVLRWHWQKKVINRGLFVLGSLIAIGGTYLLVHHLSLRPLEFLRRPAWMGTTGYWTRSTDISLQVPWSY
Data set [11] in a line: Hepatic extraction ratio in human Hepatocyte at 1 uM after 10 to 90 mins by LC-MS/MS analysis. The class given is ADME, cell-based. Conditions: hepatocytes, read-out: ERH.
The subject of data set [12] is MDR1. Put plainly: Efflux ratio of permeability from basolateral to apical side over apical to basolateral side in MDCK2-MDR1 cells at 10 uM after 1 hr by LC-MS/MS analysis. In kind it is ADME, cell-based, Canis lupus familiaris. Conditions: dog, MDCK-MDR1. Summed up:
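MDCKII wild-type and MDR1 cells grown on Transwells 3 days at 2×10^5 cells/well. Compound 10 μM in HBSS with 25 mM HEPES pH 7.4, added apical or basolateral in duplicate, 1 h at 37 °C. Lucifer Yellow monitored monolayer integrity; wells above 100 nm/s rejected. Both chambers sampled, LC-MS/MS; Papp A>B and B>A, ratio B>A:A>B.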

For data set [13], the target named is Kynurenine 3-monooxygenase (Homo sapiens, UniProt O15229). Kind of data set: Inhibition of human KMO assessed as 3-hydroxykynurenine formation preincubated for 5 mins using 100 uM kynurenine as substrate by LC-MS/MS analysis. The method, boiled down: as §3
Kynurenine 3-monooxygenase (Homo sapiens, UniProt O15229), sequence (O15229 whole entry): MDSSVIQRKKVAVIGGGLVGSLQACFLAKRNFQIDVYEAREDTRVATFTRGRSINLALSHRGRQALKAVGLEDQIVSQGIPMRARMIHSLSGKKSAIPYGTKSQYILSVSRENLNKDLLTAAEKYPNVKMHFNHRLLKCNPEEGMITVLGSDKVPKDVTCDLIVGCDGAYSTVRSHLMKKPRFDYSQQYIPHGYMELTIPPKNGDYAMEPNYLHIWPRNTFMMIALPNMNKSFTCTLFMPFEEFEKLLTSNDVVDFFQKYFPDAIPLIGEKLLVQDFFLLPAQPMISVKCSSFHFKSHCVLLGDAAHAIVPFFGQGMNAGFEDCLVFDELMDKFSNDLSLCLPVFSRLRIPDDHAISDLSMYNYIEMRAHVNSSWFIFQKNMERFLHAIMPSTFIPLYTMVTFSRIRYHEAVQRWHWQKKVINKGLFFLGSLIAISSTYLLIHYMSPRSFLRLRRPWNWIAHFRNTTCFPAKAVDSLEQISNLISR
A short description of data set [14]: Tmax in C57BL/6N mouse treated with JM6 (containing <0.4% Ro-61-8048) at 10 mg/kg, po and Ro-61-8048 at 0.05 mg/kg, po drugs administered via gavage by LC-MS/MS analysis. The class given is ADME, organism-based. Particulars: in vivo. Summed up: as §2
Data set [15] is described as follows: AUC(infinity) in C57BL/6N mouse treated with JM6 (containing <0.4% Ro-61-8048) at 10 mg/kg, po and Ro-61-8048 at 0.05 mg/kg, po drugs administered via gavage by LC-MS/MS analysis. The class given is ADME, organism-based. More on the design: dose 10 mg/kg, route oral, time infinity. Particulars: plasma. The method, boiled down:
as §1

For data set [16], the system named is Mus musculus. Put plainly: Dose normalised AUC in C57BL/6N mouse treated with JM6 (containing <0.4% Ro-61-8048) at 9.5 mg/kg, po and Ro-61-8048 at 0.05 mg/kg, po drugs administered via gavage by LC-MS/MS analysis. In kind it is ADME, organism-based. Particulars: in vivo, in the assay text read “0.5 mg/kg” for “0.05 mg/kg”. The method, boiled down: as §1
Data set [17] relates to Mus musculus. Kind of data set: Dose normalised Cmax in C57BL/6N mouse treated with JM6 (containing <0.4% Ro-61-8048) at 9 mg/kg, po and Ro-61-8048 at 1 mg/kg, po drugs administered via gavage by LC-MS/MS analysis. In kind it is ADME, organism-based. Conditions: in vivo. Summed up:
as §1

The nature of data set [18]: Cmax in C57BL/6N mouse treated with JM6 (containing <0.4% Ro-61-8048) at 9 mg/kg, po and Ro-61-8048 at 1 mg/kg, po drugs administered via gavage by LC-MS/MS analysis. Conditions: in vivo. Set-up: dose 9 mg/kg, route oral. The class given is ADME, organism-based. Summed up:
as §1

Data set [19] in a line: Apparent permeability from basolateral to apical side in MDCK2 cells at 10 uM after 1 hr by LC-MS/MS analysis. In kind it is ADME, cell-based, Canis lupus familiaris, MDCK-II. Particulars: dog. The method, boiled down:
as §4

Data set [20] is described as follows: AUClast in C57BL/6N mouse treated with JM6 (containing <0.4% Ro-61-8048) at 50 mg/kg, po and Ro-61-8048 at 0.05 mg/kg, po drugs administered via gavage by LC-MS/MS analysis. Particulars: plasma. In kind it is ADME, organism-based. More on the design: dose 50 mg/kg, time 0 - last, route oral. Summed up: as §1
Data set [21] is described as follows: Cmax in C57BL/6N mouse treated with JM6 (containing <0.4% Ro-61-8048) at 10 mg/kg, po and Ro-61-8048 at 0.05 mg/kg, po drugs administered via gavage by LC-MS/MS analysis. The class given is ADME, organism-based. Set-up: dose 10 mg/kg, route oral. Conditions: in vivo. Summed up: as §1

Some results are limits rather than exact numbers.

Kynurenine 3-monooxygenase (Rattus norvegicus, UniProt O88867), sequence (O88867 whole entry): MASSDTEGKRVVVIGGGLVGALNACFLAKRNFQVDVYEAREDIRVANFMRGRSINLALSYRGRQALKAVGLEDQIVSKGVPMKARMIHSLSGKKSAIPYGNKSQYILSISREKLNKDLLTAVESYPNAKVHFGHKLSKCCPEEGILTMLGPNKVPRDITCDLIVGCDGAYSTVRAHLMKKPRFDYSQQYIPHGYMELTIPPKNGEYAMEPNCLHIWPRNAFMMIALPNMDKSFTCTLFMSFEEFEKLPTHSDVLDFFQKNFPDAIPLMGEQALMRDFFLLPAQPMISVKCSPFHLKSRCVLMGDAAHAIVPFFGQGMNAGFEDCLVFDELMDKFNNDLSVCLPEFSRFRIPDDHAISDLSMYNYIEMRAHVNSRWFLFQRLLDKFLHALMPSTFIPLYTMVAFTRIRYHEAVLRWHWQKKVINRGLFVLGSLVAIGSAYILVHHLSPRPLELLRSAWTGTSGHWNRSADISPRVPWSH

A word on the AUC(0-t): it is exposure summed from dosing to a finite time, without extrapolation to infinity. A low value points to low exposure. In general, half-life refers to the time needed for the level to fall by half in the phase considered. The Tmax is the time from dosing to the highest level. As a reminder, the bioavailability is the share of a dose that reaches the circulation, judged against a reference dose that is usually intravenous. A lower bioavailability goes with little systemic uptake. A word on the IC50: it is the concentration that inhibits the measured activity by half. What is called Papp A→B is the apparent permeability from the apical to the basolateral side of a cell layer. A word on the efflux ratio: it is the permeability from basolateral to apical divided by that in the opposite direction, in the common usage. What is called AUC(0-inf) is total exposure, with the tail of the curve extrapolated. As a reminder, the Cmax is the highest concentration seen after dosing. The term Papp B→A denotes how fast a substance crosses the layer from the basolateral side. In the case of `COc1ccc(S(=O)(=O)Nc2nc(-c3cccc([N+](=O)[O-])c3)cs2)cc1OC`, the area under the curve AUC(0-t) in data set [1] came to 4.9 µM·h; in data set [20] it was 7.9 µM·h. Further, the half-life at 5 µM in data set [2] is above 1440 min; in data set [3], 12 min. Further, the Tmax is 30 min in data set [4] and 60 min in [14]. The compound also showed a half-life in data set [5] of 348 min. Also, the bioavailability in [6] came out at 80%. The IC50 in [7] worked out at 0.022 µM; in data set [10], 0.09 µM; in data set [13], 0.17 µM. Moreover, the Papp A→B at 1 h, 10 µM in data set [8] (MDCK) came out at 17 ×10⁻⁶ cm/s. Also, the AUC/dose in [9] came out at 100000 nM·kg·h/mg; in data set [16], 110000 nM·kg·h/mg. Moreover, in data set [11], the hepatic extraction ratio at 1 µM worked out at 0.8. Further, in data set [12], the efflux ratio at 1 h, 10 µM was found to be 3.2. In addition, in data set [15], the AUC(0-inf) was 5.2 µM·h. In data set [17], this compound displayed a Cmax/dose of 21000 nM. The maximum concentration (Cmax) was 17000 nM in [18] and 530 nM in data set [21]. Moreover, the Papp B→A at 1 h, 10 µM in data set [19] (MDCK) was 13 ×10⁻⁶ cm/s.

The term Papp denotes the rate of passage across a membrane or cell layer, normalised by area and donor concentration. In the case of `COc1ccc(S(=O)(=O)Nc2nc(-c3cccc([N+](=O)[O-])c3)c(CN3CCCCC3)s2)cc1OC`, the figures for the AUC(0-t) in data set [1] and in [20] were 1.3 µM·h and 9.6 µM·h, respectively. Further, the half-life at 5 µM is above 1440 min in data set [2] and above 97 min in data set [3]. Also, the Tmax in [4] and in data set [14] was 30 min each time. The half-life in data set [5] was 42 min. In [6], this compound came in with a bioavailability of 13%. The values for the 50% inhibitory concentration (IC50) in data set [7], in [10] and in [13] were 7.1 µM, 20 µM and 11 µM, respectively. The apparent permeability (Papp) was found to be 4.7 ×10⁻⁶ cm/s in data set [8] (mdck-ii, 1 h, 10 µM) and 0.53 ×10⁻⁶ cm/s in [19] (mdck-ii, 1 h, 10 µM). For the same compound, the figures for the AUC/dose in data set [9] and in data set [16] were 130 nM·kg·h/mg and 160 nM·kg·h/mg, respectively. Further, the hepatic extraction ratio at 1 µM in [11] stood at 0.67. For the same compound, in [12], the efflux ratio at 1 h, 10 µM was 60. The same compound showed an area under the curve AUC(0-inf) in data set [15] of 1.3 µM·h. This compound also displayed a Cmax/dose in data set [17] of 110 nM. Moreover, the highest concentration (Cmax) in data set [18] was 1000 nM; in data set [21], 1900 nM.
